Data on five compounds can be found in ChEMBL document CHEMBL4837227, “Discovery and development of 2-aminobenzimidazoles as potent antimalarials” (Eur J Med Chem, 2021).

Each structure is given as a SMILES string. Values after ≈ are worked out from the molar mass of the structure shown. Active and inactive are the calls of the source. The calls are words filed in the database; no cut-off is given here.

The nature of series [1]: (§1) Binding affinity to Plasmodium falciparum 3D7 AMA1 (104 to 438 residues) expressed in Escherichia coli BL21(DE3) by surface plasmon resonance assay.
Series [2] can be described thus: Kinetic solubility of the compound at pH 6.5 measured after 30 mins by nephelometry. Conditions: buffer, read-out: Kinetic_solubility.
The subject of a further series is HEK293. The experiment in a line: Cytotoxicity against human HEK293 cells assessed as reduction in cell viability at 50 uM measured after 24 hrs by MTT assay. Conditions: hek293, 24 h. (In general: Tetrazolium assays rely on reduction of a dye to a coloured formazan, in cell work by metabolically active cells.)
For series [3], the system named is Plasmodium falciparum. The experiment in a line: Antimalarial activity against artemisinin-sensitive Plasmodium falciparum Cam3.II^rev expressing wild type K13 assessed as reduction in parasite growth measured after 72 hrs by Monash assay based fluorescence analysis. The series is classed as functional, organism-based. The procedure, abridged: (§2)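 Asynchronous P. falciparum cultures were grown continuously in complete RPMI with 25 mM HEPES, 0.5% Albumax II, 0.37 mM hypoxanthine and 2.0 g/l bicarbonate. They were exposed to serially diluted compound for 72 h. Controls were DMSO (0.01%) and a reference positive control. Fluorescence was read after 2 h in the dark at room temperature. IC50 is mean SEM from technical duplicate or triplicate, at least three biological replicates.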

Series [4] relates to Plasmodium falciparum. The experiment in a line: Antimalarial activity against synchronous ring stage of Plasmodium falciparum Dd2 assessed as parasite growth inhibition incubated for 72 hrs by Griffith assay based fluorescence analysis. In kind it is functional, organism-based. Conditions: Dd2, 72 h. The procedure, abridged: (§3)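 22-point dose-response, 3 per log, final 40 µM top, 0.4% DMSO. 72 h at 37 °C under 90% N2/5% CO2/5% O2. DAPI stain, confocal imaging. IC50 from 4-parameter fit normalised to in-plate puromycin and DMSO controls.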

The test system of series [5] is Plasmodium falciparum. Briefly: Antimalarial activity against artemisinin-resistant Plasmodium falciparum Cam3.II^C580Y expressing K13 mutant assessed as reduction in parasite growth measured after 72 hrs by Monash assay based fluorescence analysis. The series is classed as functional, organism-based. The procedure, abridged: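 Asynchronous culture, 72 h compound exposure. Compounds prepared at […] (twice the top concentration) in complete RPMI (25 mM HEPES, 0.5% Albumax II, 0.37 mM hypoxanthine, sodium bicarbonate), then serially diluted. Fluorescence read after 2 h room-temperature dark incubation. Negative control 0.01% DMSO. IC50 as mean SEM, n ≥ 3 biological replicates, each in technical duplicate or triplicate.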

Series [6] deals with Plasmodium falciparum. The experiment in a line: Selectivity index, ratio of IC50 for antimalarial activity against PfATP4 inhibitor SJ557733-resistant Plasmodium falciparum Dd2 to IC50 of antimalarial activity against Plasmodium falciparum Dd2. The series is classed as functional.
Series [7] is described as follows: Metabolic stability in mouse liver microsomes assessed as half-life at 1 uM measured for 60 mins in presence of NADPH regenerating system by LC-MS analysis. The series is classed as ADME, Microsome. The procedure, abridged: (§4)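 Compound was incubated at 37 °C with liver microsomes at 0.4 mg/mL protein. The reaction was started with an NADPH-regenerating system and quenched at time points over 60 min with acetonitrile containing diazepam as internal standard. No-NADPH controls were quenched at 2, 30 and 60 min.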

Series [8] in a line: Metabolic stability in human liver microsomes assessed as half-life at 1 uM measured for 60 mins in presence of NADPH regenerating system by LC-MS analysis. In kind it is ADME, Microsome. The procedure, abridged:
as §4

The subject of series [9] is Plasmodium falciparum. The experiment in a line: Antiplasmodial activity against PfATP4 inhibitor SJ557733-resistant Plasmodium falciparum Dd2 assessed as reduction in parasite growth incubated for 72 hrs by Griffith assay based fluorescence analysis. Conditions: Dd2, 72 h. The series is classed as functional, organism-based. The procedure, abridged:
as §3

Series [10] in a line: Metabolic stability in human liver microsomes assessed as intrinsic clearance at 1 uM measured per mg protein after 60 mins in presence of NADPH regenerating system by LC-MS analysis. The series is classed as ADME, Microsome. As to conditions: read-out: CLH. The procedure, abridged: as §4
A short description of series [11]: Metabolic stability in mouse liver microsomes assessed as intrinsic clearance at 1 uM measured per mg protein for 60 mins in presence of NADPH regenerating system by LC-MS analysis. In kind it is ADME, Microsome. As to conditions: read-out: CLH. The procedure, abridged: as §4
For orientation: Liver microsomes are vesicles of endoplasmic reticulum, rich in cytochrome P450 enzymes.

A short description of series [12]: Selectivity index, ratio of IC50 for antimalarial activity against Plasmodium falciparum Dd2 to IC50 of antimalarial activity against Plasmodium falciparum 3D7. The series is classed as functional.
In series [13] the test system is Plasmodium falciparum. Briefly: Antimalarial activity against synchronous ring stage of Plasmodium falciparum 3D7 assessed as parasite growth inhibition incubated for 72 hrs by Griffith assay based fluorescence analysis. As to conditions: 3D7, 72 h. In kind it is functional, organism-based. The procedure, abridged:
as §3

Series [14] has as its system Plasmodium falciparum 3D7. Described as §1.
Series [15] in a line: Kinetic solubility of the compound at pH 2 measured after 30 mins by nephelometry. The series is classed as physicochemical. Conditions: buffer, read-out: Kinetic_solubility. The procedure, abridged:
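Compound in DMSO was spiked into 0.01 M HCl (pH ~2.0) at a final DMSO of 1%. After 30 min, nephelometry gave a solubility range.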

In series [16] the test system is Plasmodium falciparum. The experiment in a line: Antimalarial activity against Plasmodium falciparum 3D7 assessed as reduction in parasite growth measured after 72 hrs by Monash assay based fluorescence analysis. In kind it is functional, organism-based. Conditions: 3D7, 72 h. The procedure, abridged:
as §2

Series [17] can be described thus: Selectivity index, ratio of IC50 for cytotoxicity against human HEK293 cells to antiplasmodial activity against Plasmodium falciparum 3D7. The series is classed as toxicity, cell-based. Conditions: read-out: Ratio IC50.

For the compound `Oc1cccc(-c2nc3ccccc3[nH]2)c1`, in [1], binding was characterised by a dissociation constant (Kd) of 800 µM.

With `Nc1nc2ccccc2n1-c1ccccc1O`, the solubility kinetic at 0.5 h in series [2] and in [15] was > 100 µg/mL in each case. For the same compound, the Activity result with HEK293 was “Non-Toxic”. For the same compound, the IC50 (in general, the point on the concentration scale where inhibition reaches its midpoint) was determined as 0.35 µM in the series on Plasmodium falciparum [3]; 0.0973 µM in the series on Plasmodium falciparum [4]; 0.264 µM in the series with Plasmodium falciparum [5]; 0.046 µM in the series with Plasmodium falciparum [9]; 0.0222 µM in the series with Plasmodium falciparum [13]; 0.077 µM in the series on Plasmodium falciparum [16]. The Ratio IC50 in the series with Plasmodium falciparum [6] stood at 0.5; in series [12], 4.4. Also, the half-life (as a rule, the time in which the quantity being followed falls by half) at 1 µM is 1.3 h in series [7] and > 4.25 h in series [8]. Also, the figures for the microsomal CLint at 1 µM in series [10] and in series [11] were < 7 µL/min/mg and 22 µL/min/mg, respectively. Further, the outcome in [14] was inactive. The selectivity ratio in series [17] is > 1000.

With `Nc1cccc(-c2nc3ccccc3[nH]2)c1`, binding in [1] was characterised by a dissociation constant (Kd) of 500 µM.

For the compound `Nc1cc(N)cc(-c2nc3ccccc3[nH]2)c1`, binding in series [1] was put at a Kd of 100 µM.

As for `Cc1ccc(-n2c(N)nc3ccccc32)c(O)c1`, the solubility kinetic at 0.5 h in series [2] was 25 µg/mL (≈ 104 µM); in series [15], > 100 µg/mL. In addition, the Activity entry with HEK293 is “Non-Toxic”. Besides, the IC50 is 0.14 µM in the series with Plasmodium falciparum [3]; 0.0317 µM in the series with Plasmodium falciparum [4]; 0.081 µM in the series with Plasmodium falciparum [5]; 0.0175 µM with Plasmodium falciparum [9]; 0.0135 µM in the series on Plasmodium falciparum [13]; 0.042 µM in the series on Plasmodium falciparum [16]. The Ratio IC50 was found to be 0.5 in the series on Plasmodium falciparum [6] and 2.3 in [12]. The figures for the half-life at 1 µM in series [7] and in series [8] were 0.3 h and 2.7 h, respectively. The results for the microsomal CLint at 1 µM in series [10] and in series [11] were 11 µL/min/mg and 97 µL/min/mg, respectively. Moreover, the selectivity ratio in [17] was > 1000.
